Experimental data: PMC9946004 (Infection and Drug Resistance, 2023)
In brackets after ≈: the same amount, converted by molar mass.

What was measured:
Assay in all cases: MIC by broth microdilution
Format in all cases: cell-based
Conditions in all cases: Staphylococcus aureus
S. aureus ATCC29213 = tested on: S. aureus ATCC29213
Method in brief: (§1)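 Broth microdilution per CLSI 2018 in Mueller–Hinton broth, in triplicate. Inoculum was 5×10^5 CFU/mL, incubated 20 h at 37 °C. MIC was the lowest concentration with no visible growth. ATCC29213 served as the quality-control strain.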

[1] = tested on: S. aureus 18-W26-14 (MRSA)
Method in brief: as §1

[2] = tested on: S. aureus 18-W27-73 (MRSA)
Method in brief: as §1

Row | MIC (S. aureus ATCC29213) [µg/mL] | MIC [1] [µg/mL] | MIC [2] [µg/mL] | SMILES
1 | 2 (≈ 5.93 µM) | 4 (≈ 11.9 µM) | 2 (≈ 5.93 µM) | CC(=O)NC[C@H]1CN(c2ccc(N3CCOCC3)c(F)c2)C(=O)O1 [Linezolid, linezolid]
2 | 1 (≈ 0.69 µM) | 2 (≈ 1.38 µM) | 1 (≈ 0.69 µM) | CN[C@H](CC(C)C)C(=O)N[C@H]1C(=O)N[C@@H](CC(N)=O)C(=O)N[C@H]2C(=O)N[C@H]3C(=O)N[C@H](C(=O)N[C@H](C(=O)O)c4cc(O)cc(O)c4-c4cc3ccc4O)[C@H](O)c3ccc(c(Cl)c3)Oc3cc2cc(c3O[C@@H]2O[C@H](CO)[C@@H](O)[C@H](O)[C@H]2O[C@H]2C[C@](C)(N)[C@H](O)[C@H](C)O2)Oc2ccc(cc2Cl)[C@H]1O [Vancomycin, vancomycin]
